Assay results from ChEMBL document CHEMBL1124472, “Renal vasodilators. The role of the 4-substituent in isoquinolin-3-ol cardiovascular agents: 4-ureido derivatives of isoquinolin-3-ol with selective renal vasodilator properties” (1989).

Key:
Conditions in all cases: route intravenous
[1] = tested on: Canis familiaris; test: Percent change in heart rate by 1.2 mg/kg of compound administered intravenously in dog; assay type: functional, Canis lupus familiaris
Outline: (§1)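 Adult dogs anesthetized with pentobarbital (45 mg/kg ip), instrumented for electromagnetic renal artery flow; femoral artery cannulated for blood pressure, cardiotachometer for heart rate; iv via femoral vein. Cumulative infusion at rising rates, 5 min each (0.2+1.0 mg/kg for 1.2; 0.2+1.0+5.0 mg/kg for 6.2), in 0.9% saline ± acid/base; ≥2 dogs; maximal % change from predrug over ≥30 min; RVR = MAP/RBF.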

[2] = tested on: Canis familiaris; test: Percent change in renal vascular resistant e by 1.2 mg/kg of compound administered intravenously in dog; assay type: functional, Canis lupus familiaris; outline: as §1
[3] = tested on: Canis familiaris; test: (§2) Percent change in renal blood flow by 1.2 mg/kg of compound administered intravenously in dog; assay type: functional, Canis lupus familiaris, Kidney; outline: as §1
[4] = tested on: Canis familiaris; test: Percent change in mean arterial blood pressure by 1.2 mg/kg of compound administered intravenously in dog; assay type: functional, Canis lupus familiaris; outline: as §1
[5] = tested on: Canis familiaris; test: Percent change in renal blood flow by 6.2 mg/kg of compound administered intravenously in dog; assay type: functional, Canis lupus familiaris; outline: as §1
[6] = tested on: Canis familiaris; test: Percent change in renal vascular resistant e by 6.2 mg/kg of compound administered intravenously in dog; assay type: functional, Canis lupus familiaris; outline: as §1
[7] = tested on: Canis familiaris; test: Percent change in mean arterial blood pressure by 6.2 mg/kg of compound administered intravenously in dog; assay type: functional, Canis lupus familiaris; outline: as §1
[8] = tested on: Canis familiaris; test: Percent change in heart rate by 6.2 mg/kg of compound administered intravenously in dog; assay type: functional, Canis lupus familiaris; outline: as §1
[9] = tested on: Canis familiaris; test: Percent increase in myocardial contractile force by 8.75 mg/kg of compound administered intravenously in dog; assay type: functional, Canis lupus familiaris, Myocardium
Outline: (§3)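 Adult mongrel dogs, pentobarbital 45 mg/kg ip, artificially respired; right thoracotomy, Walton Brodie strain gauge on right ventricle at 100 g baseline tension. Only dogs giving >100% contractile-force rise to dopamine (10-15 μg/kg per min × 3 min) were used. Compound in 10-15% dimethylformamide, total dose infused iv into femoral vein; % change in contractile force.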

[10] = tested on: Canis familiaris; test: Percent increase in myocardial contractile force by 0.025 mg/kg of compound administered intravenously in dog; assay type: functional, Canis lupus familiaris, Myocardium; outline: as §3
[11] = tested on: Canis familiaris; test: Percent increase in myocardial contractile force by 1.75 mg/kg of compound administered intravenously in dog; assay type: functional, Canis lupus familiaris, Myocardium; outline: as §3
[12] = tested on: Canis familiaris; test: as §2; assay type: functional, Canis lupus familiaris; outline: as §1
[13] = tested on: Canis familiaris; test: Percent increase in myocardial contractile force by 1.88 mg/kg of compound administered intravenously in dog; assay type: functional, Canis lupus familiaris, Myocardium; outline: as §3

Row | Structure (SMILES) | Change [1] | Change [2] | Change [3] | Change [4] | Change [5] | Change [6] | Change [7] | Change [8] | further results
1 | C=CCNC(=O)Nc1c(O)nc(C)c2cc(OC)c(OC)cc12 | -3% | -44% | 97% | 8% |  |  |  |  | 
2 | CCCCNC(=O)Nc1c(O)nc(C)c2cc(O)c(O)cc12 | 2% | 2% | -2% | -1% |  |  |  |  | 
3 | COc1cc2cnc(O)c(NC(C)=O)c2cc1OC |  |  |  |  | 30% | -12% | 14% | -8% | 
4 | CCCCC(=O)Nc1c(O)nc(C)c2cc(OC)c(OC)cc12 |  |  |  |  | -9% | 13% | 3% | 6% | 
5 | CCNC(=O)Nc1c(O)nc(C)c2cc(OC)c(OC)cc12 | 0% | -22% | 28% | 0% |  |  |  |  | 
6 | COc1cc2c(C)nc(O)c(NC(=O)Nc3ccc(C(=O)O)cc3)c2cc1OC | -12% | -28% | 40% | -1% |  |  |  |  | 
7 | COc1cc2c(C)nc(O)c(NC(=O)Nc3ccccc3)c2cc1OC | -13% | 35% | -23% | 0% |  |  |  |  | 
8 | COc1cc2c(C)nc(O)c(NC(=O)NC(C)(C)C)c2cc1OC |  |  |  |  | 10% | -8% | 1% | -4% | 
9 | CCCCNC(=O)Nc1c(O)nc(C)c2cc(OC)ccc12 | -6% | 16% | -12% | 3% |  |  |  |  | 
10 | C=CCOC(=O)Nc1c(O)nc(C)c2cc(OC)c(OC)cc12 |  |  |  |  | 2% | -11% | -9% | -2% | 
11 | COc1cc2c(C)nc(O)c(NC(=O)C(C)C)c2cc1OC |  |  |  |  | -5% | -4% | -2% | -1% | 
12 | COc1cc2c(C)nc(O)c(NC(=O)Nc3ccc(C(F)(F)F)cc3)c2cc1OC |  |  |  |  | 49% | -29% | 4% | 10% | 
13 | COc1cc2c(C)nc(O)c(NC(=O)Nc3ccc([N+](=O)[O-])cc3)c2cc1OC | -1% | -2% | 3% | 1% |  |  |  |  | 
14 | C=CCNC(=O)Nc1c(O)nc(C)c2cc(OCC)c(OC)cc12 | 29% | -22% | 28% | -2% |  |  |  |  | 
15 | COc1cccc(NC(=O)Nc2c(O)nc(C)c3cc(OC)c(OC)cc23)c1 |  |  |  |  | 59% | -36% | -1% | -2% | 
16 | COc1cc2c(C)nc(O)c(NC(C)=O)c2cc1OC |  |  |  |  | 39% | -24% | 6% | 14% | Increase [9]: 47%
17 | COc1cc2c(C)nc(O)c(NC(=O)Nc3cccc(C(F)(F)F)c3)c2cc1OC |  |  |  |  | 23% | -16% | 2% | -10% | 

Row | Structure (SMILES) | Change [1] | Change [2] | Change [3] | Change [4] | Change [5] | Change [6] | Change [7] | Change [8] | further results
18 | CCc1c(O)nc(C)c2cc(OC)c(OC)cc12 |  |  |  |  |  |  |  |  | Increase [10]: 143%
19 | COc1cc2cc(O)nc(C)c2cc1OC |  |  |  |  |  |  |  |  | Increase [11]: 100%
20 | COc1ccc(NC(=O)Nc2c(O)nc(C)c3c(OC)c(OC)c(OC)cc23)cc1 |  |  |  |  | 14% | -15% | -4% | 7% | 
21 | CNC(=O)Nc1c(O)nc(C)c2cc(OC)c(OC)cc12 | 3% | -5% | 4% | 4% |  |  |  |  | 
22 | COc1ccc(NC(=O)Nc2c(O)nc(C)c3cc(OC)c(OC)cc23)cc1 |  |  |  |  | 68% | -32% | 12% | 2% | 
23 | CCCCOC(=O)Nc1c(O)nc(C)c2cc(OC)c(OC)cc12 |  |  |  |  | -23% | 29% | -3% | -6% | 
24 | COc1cc2c(C)nc(O)c(NC(=O)NC3CCCCC3)c2cc1OC | 0% | -4% | 7% | 0% |  |  |  |  | 
25 | CCOc1cc2c(C)nc(O)c(NC(=O)Nc3ccc(OC)cc3)c2cc1OC |  |  |  |  | -8% | 15% | 6% | 10% | 
26 | CCCCCC(=O)Nc1c(O)nc(C)c2cc(OC)c(OC)cc12 |  |  |  |  | -27% | 40% | 0% | -9% | 
27 | COc1cc2c(C)nc(O)c(NC(=O)NC(C)C)c2cc1OC | 3% | -10% | 11% | -9% |  |  |  |  | 
28 | CCCCNC(=O)Nc1c(O)nc(C)c2cc(OC)c(OC)cc12 | 6% | -27% | 36% | -3% | 117% | -52% | 4% | -2% | 
29 | COc1cccc(NC(=O)Nc2c(O)nc(C)c3cc(OC)ccc23)c1 | 5% | -4% | 17% | 2% |  |  |  |  | 
30 | COc1cccc(NC(=O)Nc2c(O)nc(C)c3c(OC)c(OC)ccc23)c1 | -2% | -16% |  | -3% |  |  |  |  | Change [12]: 17%
31 | COc1cc2c(C)nc(O)c(N)c2cc1OC |  |  | 23% |  |  | -13% | 6% | 4% | Increase [13]: 114%
32 | CCOC(=O)c1ccc(NC(=O)Nc2c(O)nc(C)c3cc(OC)c(OC)cc23)cc1 | -1% | -4% | 2% | -2% |  |  |  |  | 
33 | CCCNC(=O)Nc1c(O)nc(C)c2cc(OC)c(OC)cc12 | -7% | 0% | 5% | 1% |  |  |  |  | 
